In the library only some 3.3% were active in any assay of this set; here they are far more common.
FXN GAA850 act: activators of GAA850 frataxin (FXN) promoter. HEK293 lucGAA850 FXN promoter luciferase reporter, 24 h; percent of 10 µM SAHA response. activation, % at 6 µM. hit rate 0.56% among 360,000. AID 540364;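 active means activation above the average of all compounds screened plus 3 SD, cutoff fixed separately per campaign, cut at about 7.5% in these data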
ABCB6 inh MLPCN: blocks the human ABCB6 transporter | hit rate 0.19% among 360,000 | Q9NP58 | AID 602162 | K562-ABCB6 porphyrin accumulation, flow cytometry, 1 h; hits give low values | fluorescence ratio to DMSO, % at 10 µM;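 active means fluorescence ratio to DMSO below 75%, the collection mean minus 3 SD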;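 further: signal is porphyrin accumulated inside mitochondria; lower ratio means ABCB6 inhibition with less porphyrin fluorescence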
STAT3 act: STAT3 signaling activation; activation (% of control), % at 5.6 µM; U3A cells, IL-6 STAT3-luciferase reporter, luminescence; 100% = signal with IL-6 EC80 alone; hit rate 0.91% among 190,000;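 active means activation above the screen-wide mean of compound activation plus 3 SD, cut at about 130% in these data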
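Material: human U3A cells carrying STAT3-luciferase construct. Measured by: reporter luminescence signal. Timing: compound 1 h, then IL-6 6 h at 37 °C.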
AHR act: human AHR activation; P35869; AHR-responsive luciferase reporter cells, luminescence; activation, % at 5 µM; hit rate 2.5% among 320,000; AID 2796; in the data active means activation above about 47%
GAA30 FXN cntr: GAA30 FXN promoter activation counter-screen; shares compounds with FXN GAA850 act; HEK293 lucGAA30 FXN promoter luciferase, 24 h; DMSO = 0%, 5 µM ipriflavone = 100%; activation, % at 6 µM; hit rate 66% among 1,900; AID 588350;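 active means mean activation above the mean of solvent-only control wells plus 3 SD, cut at about 22% in these data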;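 further: counterscreen of GAA850 promoter hits where activity marks nonselective or luminescence artifacts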
GAA850 confirm: GAA850 FXN promoter activation confirmation; AID 588351; activation, % at 6 µM; hit rate 86% among 1,900; shares compounds with FXN GAA850 act; HEK293 lucGAA850 FXN promoter luciferase reporter, 24 h; 100% = activation by SAHA;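 active means mean activation above a set limit taken from the primary screen, cut at about 8% in these data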
ABCB6 blocker 1: inhibitors of human ABC transporter ABCB6; shares compounds with ABCB6 inh MLPCN; K562-ABCB6 porphyrin accumulation, flow cytometry, 1 h; hits give low values; ratio response (% of DMSO), % at 10 µM; 700 tested, under 10 active;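 active means repeat-averaged ratio response below 75% of DMSO, the collection mean minus 3 SD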;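 further: median porphyrin fluorescence at 575 nm with 488 nm excitation from mitochondria; lower ratio means less porphyrin signal so ABCB6 inhibition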
Each line names hits and unclear results; the compound was inactive in the other large screens (follow-up assays come after a bar, where shown).

CCC(=O)c1cn(Cc2ccccc2)c2ccccc12	none
Fc1cccc(C2NCc3ccccc3-n3cccc32)c1 (stereo not drawn)	none (no result: STAT3 act)
CN(C)CCOC(=O)c1cn(Cc2ccccc2)c2ccccc12	ABCB6 inh MLPCN 7.0 | ABCB6 blocker 1 inactive
CC(C)CCCn1c(O)c(/C=C2/C=CC=N2)c(=O)[nH]c1=O	ABCB6 inh MLPCN 70 | ABCB6 blocker 1 inactive
COc1cccc(C(c2nnnn2Cc2ccccc2)N2CCC(n3c(=O)[nH]c4ccccc43)CC2)c1OC (stereo not drawn)	ABCB6 inh MLPCN 74 (no result: FXN GAA850 act, STAT3 act, AHR act) | ABCB6 blocker 1 inactive
CCC1(CCC(C)C)C(=O)NC(=O)N(c2ccccc2)C1=O (stereo not drawn)	none (no result: FXN GAA850 act, STAT3 act, AHR act)
O=C(O)CCCc1ccc(N(CCCl)CCCl)cc1	none
COc1cccc(N2C(=O)CC(=O)NC2=O)c1	ABCB6 inh MLPCN 71 | ABCB6 blocker 1 inactive
Cc1cc(C(=O)OCC(=O)Nc2ccccc2F)c(C)n1C1CC1	none (no result: STAT3 act, AHR act)
CCCCn1c(O)c(C=NCCCn2ccnc2)c(=O)[nH]c1=O	none
O=c1[nH]cnc2nc(-c3ccc(N(CCCl)CCCl)cc3)[nH]c12	FXN GAA850 act 9.0 (no result: STAT3 act, AHR act) | GAA30 FXN cntr 91 | GAA850 confirm 56
COc1ccc(C(C)=O)cc1Cc1c(O)[nH]c(=S)[nH]c1=O	ABCB6 inh MLPCN 65 (no result: STAT3 act) | ABCB6 blocker 1 inactive
COC(=O)C[C@]1(C(=O)OC)CN(C#N)N(c2ccc(Cl)cc2)C12c1ccccc1-c1ccccc12	none
N#CC1c2ccccc2-n2nncc2CN1Cc1cc(Cl)cc(Cl)c1 (stereo not drawn)	none (no result: STAT3 act, AHR act)
CCNC(=O)C1OC(n2cnc3c(N)ncnc32)C(O)C1O (stereo not drawn)	FXN GAA850 act 10 | GAA30 FXN cntr inactive | GAA850 confirm 26
Cc1nonc1OCCNc1ccc([N+](=O)[O-])c2cccnc12	ABCB6 inh MLPCN 72 | ABCB6 blocker 1 inactive
CCOc1ccc(C(C)=O)cc1Cc1c(O)[nH]c(=S)[nH]c1=O	none (no result: STAT3 act, AHR act)
COC(=O)[C@@H]1[C@@H](C(=O)OC)C2(c3ccccc3-c3ccccc32)N(c2ccc(Cl)cc2)N1C#N	FXN GAA850 act 13 | GAA30 FXN cntr inactive | GAA850 confirm inactive

From PubChem
